One molecule from ChEMBL document CHEMBL4000163, “Pyrazole derived ultra-short antimicrobial peptidomimetics with potent anti-biofilm activity” (Eur J Med Chem, 2017) can be followed below.

Structures are written as SMILES. ≈ marks a conversion by molar mass, not a printed value. Calls of active or inactive are those of the source. The calls are words filed in the database; no cut-off is given here.

In data set [1] the test system is Staphylococcus aureus. The data set can be described thus: Antimicrobial activity against Staphylococcus aureus KCTC 1621 incubated for 18 to 20 hrs by broth microdilution assay. The format is functional. The settings on record: read-out: MIC100. The gist of the method: (§1)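 Broth microdilution in 1% peptone. Inoculum was 2 × 10⁶ CFU/mL mixed 1:1 with serial 2-fold peptide dilutions and incubated 18–20 h at 37 °C. Growth was read as absorbance at 600 nm; MIC is the lowest peptide concentration giving 100% growth inhibition.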
On the technique in general: Dilution methods test growth across graded concentrations, often in twofold steps.

The subject of data set [2] is Pseudomonas aeruginosa. Briefly: Potency index, ratio of melittin MIC100 to compound MIC100 for Pseudomonas aeruginosa KCTC 1637. The class given is functional.
A short description of data set [3]: Therapeutic index, ratio of MHC for sheep RBC to MIC for Staphylococcus aureus KCTC 1621.
Data set [4] deals with Escherichia coli. The data set can be described thus: Antimicrobial activity against Escherichia coli KCTC 1682 incubated for 18 to 20 hrs by broth microdilution assay. The class given is functional. The settings on record: read-out: MIC100. The gist of the method: as §1
The subject of data set [5] is Staphylococcus aureus. The data set can be described thus: Antimicrobial activity against Staphylococcus aureus KCTC 1621 in presence of MgCl2. The format is functional. In short, it runs like this:
(§2)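 MIC by microdilution with 2 × 10⁶ CFU/ml S. aureus KCTC 1621 in LB medium supplemented with physiological salt: 150 mM NaCl, 1 mM MgCl₂ or 2.5 mM CaCl₂; growth inhibition endpoint as in the standard MIC assay.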

In data set [6] the test system is RAW264.7. The data set can be described thus: Antiinflammatory activity in mouse RAW264.7 cells assessed as inhibition of LPS-induced nitric oxide production after 24 hrs by Griess method. The class given is functional, cell-based. The gist of the method: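 RAW264.7 macrophages (5×10^5 cells/mL) stimulated with LPS (20 ng/mL), with or without peptide, for 24 h. Supernatants were mixed 1:1 with Griess reagent (1% sulfanilamide, 0.1% naphthylethylenediamine, 2% phosphoric acid) for 10 min at room temperature, read at 540 nm, and quantified against an NaNO₂ standard curve. Mean ± SEM of technical triplicates, ANOVA with Bonferroni post-test.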
Background: The Griess reaction detects nitrite, a stable product of nitric oxide.

Data set [7] deals with Pseudomonas aeruginosa. The data set can be described thus: Antibiofilm activity against multidrug-resistant Pseudomonas aeruginosa CCARM 2095 after 24 hrs by crystal violet staining based method. The settings on record: CCARM 2095, 24 h. The format is functional. In short, it runs like this: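 MDRPA 2095 (1×10^6 cfu/mL) in MHB with 0.2% glucose, 24 h at 37 °C with or without peptide (2-fold dilutions, 1-64 µg/mL), six wells each. Wells washed with PBS, methanol-fixed, stained with 0.1% crystal violet 5 min, stain resolubilized in 95% ethanol, absorbance at 600 nm.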

For another data set, the system named is NIH3T3. Briefly: Cytotoxicity against mouse NIH/3T3 cells up to 64 ug/mL after 2 days by MTT assay. The settings on record: nih3t3, 48 h. The class given is cell-based. The gist of the method:
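Cells in DMEM with 10% FBS seeded at 2×10^4 cells/well and incubated 24 h at 37 °C, 5% CO₂. Serial 2-fold peptide dilutions were added for 2 days, then MTT for 4 h. Formazan was dissolved in 20% SDS/0.01 M HCl and read at 570 nm. Survival is expressed as a percentage of untreated cells.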

Data set [8] deals with Staphylococcus aureus. The data set can be described thus: Antimicrobial activity against Staphylococcus aureus KCTC 1621 assessed as cell membrane damage at 2 times MIC after 1 hr by transmission electron microscopy. The format is functional. The gist of the method: (§3)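 Bacteria at 2×10^7 CFU/mL in LB, washed three times in PBS. Peptide in PBS was added to a final 2 × MIC and incubated 1 h at 37 °C. Pelleted cells were resuspended in PBS, applied to glow-discharged carbon-film grids, negatively stained with 1% uranyl acetate for 1 min, and imaged by TEM at 120 kV.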

Data set [9] concerns Staphylococcus aureus. Briefly: Antimicrobial activity against Staphylococcus aureus KCTC 1621 in presence of NaCl. The class given is functional. The gist of the method: as §2
Data set [10] relates to RAW264.7. The data set can be described thus: Antiinflammatory activity in mouse RAW264.7 cells assessed as inhibition of LPS-induced TNF-alpha production at 32 ug/mL preincubated with cells followed by LPS addition measured after 6 hrs by ELISA. The class given is functional. The gist of the method:
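RAW264.7 cells seeded at 5 × 10⁴ cells/well, left overnight, then given peptide at 37 °C. Unbound peptide was washed off with PBS (five washes) before LPS (20 ng/mL) was added for 6 h at 37 °C. TNF-α in the samples was measured by mouse ELISA. Mean ± SEM of technical triplicates, one-way ANOVA with Bonferroni post-test.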

In data set [11] the test system is Escherichia coli. Briefly: Antimicrobial activity against Escherichia coli KCTC 1682 in presence of MgCl2. The class given is functional. In short, it runs like this:
(§4)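 MIC in LB medium with added 150 mM NaCl, 1 mM MgCl₂ or 2.5 mM CaCl₂. Inoculum of 2 × 10⁶ CFU/mL with peptide. Otherwise as the broth microdilution MIC assay; MIC is the lowest concentration giving 100% growth inhibition.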

In data set [12] the test system is Staphylococcus aureus. The data set can be described thus: Potency index, ratio of melittin MIC100 to compound MIC100 for methicillin resistant Staphylococcus aureus CCARM 3095. The class given is functional.
The test system of data set [13] is Staphylococcus aureus. Briefly: Potency index, ratio of LL-37 MIC100 to compound MIC100 for Staphylococcus aureus KCTC 1621. The format is functional.
Data set [14] deals with Staphylococcus aureus. Briefly: Potency index, ratio of melittin MIC100 to compound MIC100 for methicillin resistant Staphylococcus aureus CCARM 3090. The format is functional.
Data set [15] relates to Staphylococcus aureus. The data set can be described thus: Potency index, ratio of melittin MIC100 to compound MIC100 for methicillin resistant Staphylococcus aureus CCARM 3089. The class given is functional.
Data set [16] concerns Pseudomonas aeruginosa. The data set can be described thus: Antibacterial activity against multidrug-resistant Pseudomonas aeruginosa CCARM 2109 after 18 to 20 hrs by broth microdilution assay. The format is functional. The settings on record: read-out: MIC100. The gist of the method: (§5)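 Broth microdilution in 1% peptone: bacteria at 2 × 10⁶ CFU/mL mixed 1:1 with serial 2-fold peptide dilutions, 18-20 h at 37 °C; growth read as absorbance at 600 nm. MIC taken as lowest concentration giving 100% growth inhibition.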

In data set [17] the test system is Staphylococcus aureus. The data set can be described thus: Antibacterial activity against methicillin resistant Staphylococcus aureus CCARM 3095 after 18 to 20 hrs by broth microdilution assay. The class given is functional. The settings on record: read-out: MIC100. The gist of the method: as §5
The nature of data set [18]: Therapeutic index, ratio of MHC for sheep RBC to geometric mean of MICs for four bacterial strains.
Data set [19] deals with RAW264.7. The data set can be described thus: Antiinflammatory activity in mouse RAW264.7 cells assessed as inhibition of LPS-induced TNFalpha mRNA expression at 16 ug/mL after 3 hrs by RT-PCR method. The class given is functional, cell-based. The gist of the method: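 RAW264.7 cells plated at 5×10^5 cells/well and cultured overnight. They were stimulated with 20 ng/mL LPS, with or without peptide, in DMEM with 10% bovine serum, for 3 h (TNF-α) or 6 h (iNOS). Total RNA was reverse-transcribed with oligo(dT)15 primers and amplified for 30 cycles (annealing 55 °C). mRNA was analysed by PCR.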

The subject of data set [20] is Escherichia coli. The data set can be described thus: Induction of inner membrane permeabilisation in Escherichia coli ML-35 assessed as ONPG hydrolysis up to 30 ug/ml by beta-galactosidase enzyme coupled spectrophotometric analysis. The class given is functional. The gist of the method:
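E. coli ML-35 (constitutive cytoplasmic β-galactosidase, lactose permease-deficient) washed and resuspended to OD600 0.5 in 10 mM sodium phosphate pH 7.4, 100 mM NaCl, with 1.5 mM ONPG. o-Nitrophenol release tracked spectrophotometrically over time after peptide addition at various concentrations.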

Data set [21] deals with Escherichia coli. The data set can be described thus: Antimicrobial activity against Escherichia coli KCTC 1682 assessed as disruption of bacterial cell membrane at 2 times MIC after 1 hr by transmission electron microscopy. The class given is functional. The gist of the method:
as §3

Data set [22] deals with Staphylococcus aureus. The data set can be described thus: Antibacterial activity against methicillin resistant Staphylococcus aureus CCARM 3089 after 18 to 20 hrs by broth microdilution assay. The format is functional. The conditions noted are these: read-out: MIC100. In short, it runs like this:
as §5

Data set [23] relates to Escherichia coli. Briefly: Antimicrobial activity against Escherichia coli KCTC 1682 in presence of NaCl. The format is functional. The gist of the method:
as §4

Broadly, the inhibition is the drop in the measured response relative to a control, in per cent. The term IC90 denotes the concentration needed for an effect of 90%. Lower therefore signals greater potency. As to `N=C(N)NCCC[C@H](NC(=O)c1nn(CCc2cccc3ccccc23)cc1NC(=O)[C@H](CCCNC(=N)N)NC(=O)c1nn(CCc2cccc3ccccc23)cc1N)C(N)=O`, the MIC in the data set on Staphylococcus aureus [1] is 4 µg/mL (≈ 4.67 µM); in the data set on Escherichia coli [4], 32 µg/mL (≈ 37.4 µM); in the data set on Staphylococcus aureus [5], 8 µg/mL; in the data set on Staphylococcus aureus [9] it was 4 µg/mL; in the data set with Escherichia coli [11], 32 µg/mL; in the data set on Pseudomonas aeruginosa [16] it was 8 µg/mL (≈ 9.35 µM). Moreover, the MIC with Staphylococcus aureus [17] amounted to 4 µg/mL (≈ 4.67 µM); in the data set with Staphylococcus aureus [22], 8 µg/mL (≈ 9.35 µM); in the data set on Escherichia coli [23] it was 32 µg/mL. Further, the Ratio in the data set with Pseudomonas aeruginosa [2] is on record as 4; with Staphylococcus aureus [12], 2 - 4; in the data set with Staphylococcus aureus [13] it was 8; in the data set with Staphylococcus aureus [14], 2 - 4; in the data set with Staphylococcus aureus [15], 2 - 4. Also, the TI in data set [3] and in data set [18] was 53.9 throughout. Also, in the data set with RAW264.7 [6], the inhibition result is “Dose-dependent effect”. The molecule further registered an IC90 with Pseudomonas aeruginosa [7] of 16 µg/mL (≈ 18.7 µM). Further, the Activity entry with NIH3T3 is listed as “Non-Toxic”. Further, the outcome in the data set on Staphylococcus aureus [8], in the data set with Escherichia coli [20] and in the data set on Escherichia coli [21] was Active. Also, the inhibition at 32 µg/mL in the data set with RAW264.7 [10] is more than 50%. Further, in the data set on RAW264.7 [19], the inhibition entry was “Active”.
